In brackets after ≈: the same amount, converted by molar mass.
Columns and labels:
Dihydrofolate reductase [1] = target: T1, Dihydrofolate reductase (Candida albicans, UniProt P22906); experiment: Inhibitory activity against cell free dihydrofolate reductase (DHFR) from Candida albicans; conditions: read-out: I50
T1 sequence (P22906 whole entry): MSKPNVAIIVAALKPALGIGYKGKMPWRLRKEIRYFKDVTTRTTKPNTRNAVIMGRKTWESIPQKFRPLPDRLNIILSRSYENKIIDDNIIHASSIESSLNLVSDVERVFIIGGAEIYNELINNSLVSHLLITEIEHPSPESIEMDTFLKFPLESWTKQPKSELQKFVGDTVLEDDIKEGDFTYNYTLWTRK

Dihydrofolate reductase [2] = target: T2, Dihydrofolate reductase (Rattus norvegicus, UniProt Q920D2); experiment: Inhibitory activity against cell free dihydrofolate reductase (DHFR) from rat; conditions: for IC50: read-out: I50
T2 sequence (Q920D2 whole entry): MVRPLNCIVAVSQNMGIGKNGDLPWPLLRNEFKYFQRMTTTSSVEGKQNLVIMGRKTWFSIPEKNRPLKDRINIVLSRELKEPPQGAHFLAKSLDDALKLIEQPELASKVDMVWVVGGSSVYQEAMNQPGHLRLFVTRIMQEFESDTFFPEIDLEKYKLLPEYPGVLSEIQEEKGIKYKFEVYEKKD

[3] = target: T3, Dihydropteroate synthetase, putative (Plasmodium berghei str. ANKA, UniProt A0A113T0T6); experiment: (§1) Inhibitory activity against dihydropteroic acid synthase (SYN) from Plasmodium berghei; conditions: read-out: I50
T3 sequence (A0A113T0T6 whole entry): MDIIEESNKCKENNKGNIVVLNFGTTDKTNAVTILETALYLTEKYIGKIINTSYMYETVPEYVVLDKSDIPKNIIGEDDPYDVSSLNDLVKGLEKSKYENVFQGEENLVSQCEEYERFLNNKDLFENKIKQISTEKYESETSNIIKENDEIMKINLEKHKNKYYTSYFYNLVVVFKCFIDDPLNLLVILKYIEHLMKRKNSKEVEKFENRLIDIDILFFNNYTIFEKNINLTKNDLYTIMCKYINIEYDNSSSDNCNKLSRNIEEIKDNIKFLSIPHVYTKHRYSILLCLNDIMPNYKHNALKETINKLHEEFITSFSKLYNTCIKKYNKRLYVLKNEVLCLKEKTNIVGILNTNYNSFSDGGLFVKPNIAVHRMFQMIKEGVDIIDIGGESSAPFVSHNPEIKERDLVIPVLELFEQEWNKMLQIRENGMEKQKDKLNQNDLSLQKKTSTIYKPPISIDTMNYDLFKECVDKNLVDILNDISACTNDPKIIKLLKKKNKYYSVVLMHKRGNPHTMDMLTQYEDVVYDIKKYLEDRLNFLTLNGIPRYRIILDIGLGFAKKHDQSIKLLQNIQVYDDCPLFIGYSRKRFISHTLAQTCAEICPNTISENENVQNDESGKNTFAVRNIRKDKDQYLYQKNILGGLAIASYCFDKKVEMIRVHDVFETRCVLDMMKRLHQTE

[4] = Inhibitory activity against dihydropteroic acid synthase (SYN) from Mycobacterium lufu (DDS resistant); conditions: read-out: I50
[5] = Inhibitory activity against dihydropteroic acid synthase (SYN) from Mycobacterium lufu (DDS sensitive); conditions: read-out: I50
[6] = Inhibitory activity against dihydropteroic acid synthase (SYN) from Escherichia coli; conditions: read-out: I50
[7] = Inhibitory activity against dihydropteroic acid synthase (SYN) from candida albicans; conditions: read-out: I50
Outline: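 Partially purified SYN extract was prepared from C. albicans ATCC 11651 and incubated with sulfones at pH 8.4. Periodic samples were quenched with trichloroacetic acid, and folate formed was quantified by bioassay with folate-requiring Streptococcus faecium. I50 is the concentration giving a 50% decrease in dihydropteroic acid production versus the uninhibited control.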

[8] = target: Dihydrofolate reductase (Mycobacterium lufu); experiment: Inhibitory activity against cell free dihydrofolate reductase (DHFR) from Mycobacterium lufu
Candida albicans [9] = experiment: Inhibitory effect on Candida albicans YEM12 Strain; type: functional
Outline: (§2)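 MICs were determined by serial dilution in RPMI medium. MIC is the lowest concentration giving culture turbidity ≤20% of the control culture.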

Candida albicans [10] = experiment: Inhibitory effect on Candida albicans YEM13 BENup Strain; type: functional; outline: as §2
Candida albicans [11] = experiment: Inhibitory effect on Candida albicans wild type YEM14 Strain; type: functional; outline: as §2
Candida albicans [12] = experiment: Inhibitory effect on Candida albicans wild type YEM30 Strain; type: functional; outline: as §2
Candida albicans [13] = experiment: Inhibitory effect on Candida albicans YEM15 CDR1CDR2up Strain; type: functional; outline: as §2
Candida albicans [14] = experiment: Inhibitory effect on Candida albicans YEM27 quad deletion Strain; type: functional; outline: as §2
[15] = target: T4, Dihydropteroate synthetase, putative (Plasmodium berghei str. ANKA) (UniProt A0A113T0T6); experiment: as §1
T4 sequence (whole entry): T3 sequence (A0A113T0T6 whole entry)

Nakaseomyces glabratus [16] = experiment: Inhibitory effect on Candida glabrata YEM75 WT Strain; type: functional
Outline: (§3)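 For C. glabrata strains, MICs were determined by serial dilution in RPMI medium and read after 48 h. MIC is the lowest concentration giving turbidity ≤20% of the control culture.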

Nakaseomyces glabratus [17] = experiment: Inhibitory effect on Candida glabrata YEM88 CgCDR1 CgCDR2up Strain; type: functional; outline: as §3
Nakaseomyces glabratus [18] = experiment: Inhibitory effect on Candida glabrata YEM216 pCDR1pCDR2pBEN YEM75 WT Strain; type: functional; outline: as §3

SMILES | IC50 (Dihydrofolate reductase [1]) [µM] | IC50 (Dihydrofolate reductase [2]) [µM] | IC50 [4] [µM] | IC50 [5] [µM] | other results
Nc1ncc(OCc2ccc(OCCCCN3C(=O)c4ccccc4C3=O)cc2)c(N)n1 | 0.078 | 6.07 | – | – | –
Nc1ncc(NCc2cccc(Cl)c2)c(N)n1 | 13.9 | 49.8 | – | – | –
COC(=O)c1ccc(S(=O)(=O)c2ccc(N)cc2)cc1 | – | – | 13.8 | 11.8 | IC50 [3]: 147 µM; IC50 [6]: 149 µM
Nc1ncc(NCc2cccc3ccccc23)c(N)n1 | 1.39 | 5.9 | – | – | –
CCNc1ccc(S(=O)(=O)c2ccc(N)cc2)cc1 | – | – | 1.48 | 2.75 | IC50 [7]: 3.16 µM; IC50 [6]: 41.7 µM
Nc1ncc(NCc2ccccc2)c(N)n1 | 7.94 | 58.2 | – | – | I50 [8]: 105 uM l-1
COc1cc(COc2cnc(N)nc2N)ccc1OCCCc1ccccc1 | 6.13 | 58.3 | – | – | –
Nc1ncc(OCc2ccccc2)c(N)n1 | 1.24 | 10.1 | – | – | –
CN(C)c1ccc(S(=O)(=O)c2ccc(N)cc2)cc1 | – | – | 2.04 | 1.76 | IC50 [3]: 21.5 µM; IC50 [7]: 3.83 µM
OC(Cn1cncn1)(Cn1cncn1)c1ccc(F)cc1F [FLUCONAZOLE] | – | – | – | – | MIC (Candida albicans [9]): 1 µg/mL (≈ 3.27 µM); MIC (Candida albicans [10]): 64 µg/mL (≈ 209 µM); MIC (Candida albicans [11]): 64 µg/mL (≈ 209 µM); MIC (Candida albicans [12]): 2 µg/mL (≈ 6.53 µM); MIC (Candida albicans [13]): 64 µg/mL (≈ 209 µM); MIC (Candida albicans [14]): ≤ 0.25 µg/mL
COc1ccc(S(=O)(=O)c2ccc(N)cc2)cc1 | – | – | 9.33 | 7.55 | IC50 [7]: 9.05 µM; IC50 [6]: 128 µM
CC(C)(C)c1ccc(COc2cnc(N)nc2N)cc1 | 23.8 | – | – | – | I50 (Dihydrofolate reductase [2]): 106 uM l-1
Nc1ncc(CNc2ccccc2)c(N)n1 | 59.4 | – | – | – | I50 (Dihydrofolate reductase [2]): 133.1 uM l-1
Cc1nc(N)nc(N)c1CCCc1ccccc1 | 9.9 | 0.82 | – | – | –
COc1ccc(COc2cnc(N)nc2N)cc1 | 26.1 | 99.7 | – | – | –
NNC(=O)c1ccc(S(=O)(=O)c2ccc(N)cc2)cc1 | – | – | 9.6 | 12.7 | I50 [15]: 76.5 µM; IC50 [6]: 155 µM
Cc1ccc(S(=O)(=O)NCCCOc2ccc(COc3cnc(N)nc3N)cc2)cc1 | 0.435 | 4.43 | – | – | –
Nc1ncc(OCc2ccc(Cl)c(Cl)c2)c(N)n1 | 3.72 | 56.7 | – | – | –
COC(=O)CNc1ccc(S(=O)(=O)c2ccc(N)cc2)cc1 | – | – | 2.63 | 2.24 | IC50 [7]: 1.33 µM; IC50 [6]: 101 µM
Cc1nc(N)nc(N)c1CCc1ccccc1 | 4.2 | 12.8 | – | – | –
Nc1ncc(OCc2cccc3ccccc23)c(N)n1 | 0.43 | 2.63 | – | – | MIC (Candida albicans [9]): 32 µg/mL (≈ 120 µM); MIC (Candida albicans [10]): > 64 µg/mL; MIC (Nakaseomyces glabratus [16]): 16 µg/mL (≈ 60.1 µM); MIC (Candida albicans [11]): > 64 µg/mL; MIC (Candida albicans [12]): > 64 µg/mL; MIC (Candida albicans [13]): > 64 µg/mL; MIC (Candida albicans [14]): 32 µg/mL (≈ 120 µM); MIC (Nakaseomyces glabratus [17]): 64 µg/mL (≈ 240 µM); MIC (Nakaseomyces glabratus [18]): 16 µg/mL (≈ 60.1 µM)
CNc1ccc(S(=O)(=O)c2ccc(N)cc2)cc1 | – | – | 2 | 1.29 | IC50 [3]: 26.7 µM; IC50 [7]: 2.81 µM; IC50 [6]: 46.2 µM
Nc1ncc(OCc2c(Cl)cccc2Cl)c(N)n1 | 3.1 | 2.57 | – | – | –
Nc1ncc(CSc2ccc3ccccc3c2)c(N)n1 | 30.9 | – | – | – | I50 (Dihydrofolate reductase [2]): 110.6 uM l-1
Nc1ncc(/C=C/c2ccccc2)c(N)n1 | 5.72 | – | – | – | I50 (Dihydrofolate reductase [2]): 130.6 uM l-1
Nc1ccc(S(=O)(=O)c2ccc(C(=O)O)cc2)cc1 | – | – | 3.17 | 3.6 | IC50 [7]: 2.78 µM; IC50 [6]: 74.2 µM
Nc1ccc(S(=O)(=O)c2ccc(Cl)cc2)cc1 | – | – | 18.7 | 13 | IC50 [7]: 14.3 µM

Source: ChEMBL document CHEMBL1139439, “Folate-synthesizing enzyme system as target for development of inhibitors and inhibitor combinations against Candida albicans-synthesis and biological activity of new 2,4-diaminopyrimidines and 4'-substituted 4-aminodiphenyl sulfones” (J Med Chem, 2004)
